In ChEMBL document CHEMBL2176870 (J Med Chem, 2012):
Converted amounts (≈) assume the structure as drawn. Blank lines part the entries; values can stand above or below the compound they belong to.

Columns and labels:
[1] = test system: Neisseria meningitidis; experiment: Antibacterial activity against Neisseria meningitidis; format: functional
[2] = test system: Moraxella catarrhalis; experiment: Antibacterial activity against Moraxella catarrhalis; format: functional
[3] = test system: Neisseria gonorrhoeae; experiment: Antibacterial activity against Neisseria gonorrhoeae; format: functional
[4] = test system: Haemophilus influenzae; experiment: Antibacterial activity against Haemophilus influenzae; format: functional
[5] = test system: Escherichia coli; experiment: Antibacterial activity against Escherichia coli; format: functional
[6] = test system: Proteus mirabilis; experiment: Antibacterial activity against Proteus mirabilis; format: functional
[7] = test system: Staphylococcus aureus; experiment: Antibacterial activity against methicillin-resistant Staphylococcus aureus NRS384 infected in Swiss mouse; format: functional
How it was run: (§1)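 Murine lethal systemic infection by intraperitoneal MRSA challenge. A single subcutaneous dose was given 5 min after infection.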

[8] = test system: Staphylococcus aureus; experiment: Antibacterial activity against methicillin-resistant Staphylococcus aureus NRS385 infected in Swiss mouse; format: functional; how it was run: as §1
[9] = test system: Staphylococcus aureus; experiment: Antibacterial activity against methicillin-resistant Staphylococcus aureus NRS382 infected in Swiss mouse; format: functional; how it was run: as §1
[10] = test system: Staphylococcus aureus; experiment: Antibacterial activity against methicillin-resistant Staphylococcus aureus; format: functional
[11] = test system: Staphylococcus aureus; experiment: Antibacterial activity against methicillin-susceptible Staphylococcus aureus; format: functional
[12] = test system: Staphylococcus epidermidis; experiment: Antibacterial activity against methicillin-resistant Staphylococcus epidermidis; format: functional
[13] = test system: Staphylococcus aureus; experiment: Antibacterial activity against community acquired methicillin-resistant Staphylococcus aureus; format: functional
[14] = test system: Staphylococcus haemolyticus; experiment: Antibacterial activity against methicillin-resistant Staphylococcus haemolyticus; format: functional
[15] = Cytotoxicity against human HepG2 cells; format: cell-based; settings: read-out: ED50 (the source's name)
[16] = test system: Enterococcus faecalis; experiment: Antibacterial activity against Enterococcus faecalis ATCC 29212 after 18 hrs by broth microdilution method; format: functional; settings: ATCC 29212, 18 h
How it was run: (§2)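 CLSI broth microdilution with serial 2-fold dilutions from 0.06 to 64 μg/mL. Cation-adjusted Mueller–Hinton broth, inoculum 5 × 10^5 CFU/mL, incubated at 35 °C for 18 h. MIC taken as the lowest concentration with no visible growth.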

[17] = test system: Escherichia coli; experiment: Antibacterial activity against Escherichia coli C7 after 18 hrs by broth microdilution method; format: functional; settings: C7, 18 h
[18] = test system: Staphylococcus aureus; experiment: Antibacterial activity against Staphylococcus aureus CIP54.146 after 18 hrs by broth microdilution method; format: functional; settings: CIP54.146, 18 h; how it was run: as §2
[19] = test system: Streptococcus pneumoniae; experiment: Antibacterial activity against Streptococcus pneumoniae D39 after 18 hrs by broth microdilution method; format: functional; settings: D39, 18 h
How it was run: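 CLSI broth microdilution with 2-fold dilutions from 0.06 to 64 μg/mL. Cation-adjusted Mueller–Hinton broth with 2.5% lysed horse blood, inoculum 5 × 10^5 CFU/mL, grown at 35 °C for 18 h in 5% CO2. MIC is the lowest concentration showing no visible growth.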

[20] = target: T1, Enoyl-[acyl-carrier-protein] reductase [NADPH] FabI (Staphylococcus aureus, UniProt Q6GI75); experiment: Inhibition of Staphylococcus aureus recombinant FabI using trans-2-octenoyl N-acetylcysteamine thioester as substrate preincubated for 60 mins
T1 sequence (Q6GI75 whole entry): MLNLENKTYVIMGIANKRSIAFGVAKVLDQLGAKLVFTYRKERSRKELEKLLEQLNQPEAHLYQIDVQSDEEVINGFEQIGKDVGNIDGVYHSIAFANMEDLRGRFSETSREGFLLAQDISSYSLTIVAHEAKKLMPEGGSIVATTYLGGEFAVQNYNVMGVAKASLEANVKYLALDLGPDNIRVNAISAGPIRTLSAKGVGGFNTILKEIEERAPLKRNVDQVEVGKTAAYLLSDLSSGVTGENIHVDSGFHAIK
How it was run: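 Recombinant S. aureus FabI (2 nM) in 50 mM ADA pH 6.5, 1 mM DTT, 0.006% Triton X-100, 50 mM NaCl. Preincubated 60 min at room temperature with 40 μM NADPH, 10 μM NADP+ and inhibitor in DMSO. Reaction started with 100 μM t-o-NAC. Inhibition versus untreated samples; IC50 by Langmuir fit.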

- MIC90 [1]: ≤ 0.008 µg/mL
- MIC90 [2]: 0.03 µg/mL
- MIC90 [3]: 0.5 µg/mL
- MIC90 [4]: 0.03 µg/mL
- MIC90 [5]: ≥ 16 µg/mL
- MIC90 [6]: 0.06 µg/mL
Compound: C[C@H]1COc2c(N3CCN(C)CC3)c(F)cc3c(=O)c(C(=O)O)cn1c23.C[C@H]1COc2c(N3CCN(C)CC3)c(F)cc3c(=O)c(C(=O)O)cn1c23.O [LEVOFLOXACIN]

Compound: CN[C@H](CC(C)C)C(=O)N[C@H]1C(=O)N[C@@H](CC(N)=O)C(=O)N[C@H]2C(=O)N[C@H]3C(=O)N[C@H](C(=O)N[C@H](C(=O)O)c4cc(O)cc(O)c4-c4cc3ccc4O)[C@H](O)c3ccc(c(Cl)c3)Oc3cc2cc(c3O[C@@H]2O[C@H](CO)[C@@H](O)[C@H](O)[C@H]2O[C@H]2C[C@](C)(N)[C@H](O)[C@H](C)O2)Oc2ccc(cc2Cl)[C@H]1O [VANCOMYCIN]
- ED50 [7]: 9.4 mg/kg
- ED50 [8]: 5 mg/kg
- ED50 [9]: 6 mg/kg

Compound: CC(=O)NC[C@H]1CN(c2ccc(N3CCOCC3)c(F)c2)C(=O)O1 [LINEZOLID]
- MIC90 [10]: ≥ 16 µg/mL
- MIC90 [11]: 2 µg/mL (≈ 5.93 µM)
- MIC90 [12]: 1 µg/mL (≈ 2.96 µM)
- MIC90 [13]: 2 µg/mL (≈ 5.93 µM)
- MIC90 [14]: 1 µg/mL (≈ 2.96 µM)

- MIC [16]: 32 µg/mL (≈ 138 µM)
- MIC [17]: 1 µg/mL (≈ 4.31 µM)
- MIC [18]: 0.062 µg/mL (≈ 0.267 µM)
- MIC [19]: 16 µg/mL (≈ 68.9 µM)
- IC50 [20]: 37 nM
Compound: CCc1cc(O)c(Oc2ccccc2)cc1F
- CC50 [15]: 16 µg/mL (≈ 68.9 µM)
